Assay results: ChEMBL document CHEMBL4052603, “Branimycins B and C, Antibiotics Produced by the Abyssal Actinobacterium Pseudonocardia carboxydivorans M-227” (2017)
Converted amounts (≈) assume the structure as drawn.

Experiments:
Assay type in all cases: functional
Enterococcus faecium = assay: Antibacterial activity against Enterococcus faecium 10701 by CLSI method
In short: (§1)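 CLSI susceptibility testing on Mueller-Hinton agar; clinical isolates came from patients with infections.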

Haemophilus influenzae [1] = assay: Antibacterial activity against Haemophilus influenzae 10996 by CLSI method; in short: as §1
Staphylococcus aureus [2] = assay: Antibacterial activity against methicillin-sensitive Staphylococcus aureus MB2865 by CLSI method
In short: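 MSSA MB2865 tested with diluted inoculum mixed with medium (LB or BHI) plus compound dilution. Twofold serial dilutions from 160 to 0.31 μg/mL, in triplicate. Penicillin G (0.312 to 0.039 μg/mL) was the positive control and amphotericin B (16 to 0.25 μg/mL) the negative control.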

Enterococcus faecalis [3] = assay: Antibacterial activity against Enterococcus faecalis ATCC 51299 by CLSI method; in short: as §1
Bacteroides fragilis [4] = assay: Antibacterial activity against Bacteroides fragilis 61592 by CLSI method
Pseudomonas aeruginosa = assay: Antibacterial activity against Pseudomonas aeruginosa PAO1 after 20 hrs by spectrophotometric method; conditions: PAO1, 20 h
Staphylococcus aureus [5] = assay: Antibacterial activity against Staphylococcus aureus 11497 by CLSI method; in short: as §1
[6] = tested on: Mycobacterium tuberculosis; assay: Antibacterial activity against Mycobacterium tuberculosis MDR-1 by CLSI method
In short: (§2)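 Agar proportion method for slowly growing mycobacteria on Middlebrook 7H10 agar supplemented with 10% OADC and 0.5% glycerol.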

Micrococcus luteus = assay: Antibacterial activity against Micrococcus luteus ATCC 14452 by CLSI method; in short: as §1
Staphylococcus aureus [7] = assay: Antibacterial activity against Staphylococcus aureus ATCC 43300 by CLSI method
[8] = tested on: Corynebacterium urealyticum; assay: Antibacterial activity against Corynebacterium urealyticum 1492 by CLSI method
In short: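 CLSI procedure on trypticasein soy agar with 5% sheep blood.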

Bacteroides fragilis [9] = assay: Antibacterial activity against Bacteroides fragilis ATCC 25285 by CLSI method
Acinetobacter baumannii = assay: Antibacterial activity against Acinetobacter baumannii MB5973 after 20 hrs by spectrophotometric method; conditions: MB5973, 20 h
Streptococcus pyogenes = assay: Antibacterial activity against Streptococcus pyogenes 81293 by CLSI method
In short: (§3)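 CLSI procedure on Mueller-Hinton agar, supplemented per CLSI conditions for S. pneumoniae, S. pyogenes and N. meningitidis.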

Escherichia coli [10] = assay: Antibacterial activity against Escherichia coli ESS by CLSI method; in short: as §1
[11] = tested on: Mycobacterium tuberculosis; assay: Antibacterial activity against Mycobacterium tuberculosis H37Rv by CLSI method; in short: as §2
Staphylococcus aureus [12] = assay: Antibacterial activity against Staphylococcus aureus ATCC 6538P by CLSI method; in short: as §1
Clostridium perfringens = assay: Antibacterial activity against Clostridium perfringens 103281 by CLSI method
Staphylococcus aureus [13] = assay: Antibacterial activity against methicillin-resistant Staphylococcus aureus MB5393 by CLSI method
In short: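 Broth microdilution: 90 μL diluted inoculum plus 8.4 μL medium (LB or BHI) and 1.6 μL compound dilution. Compounds tested as 2-fold serial dilutions from 160 to 0.31 μg/mL, in triplicate. Vancomycin (32 to 4 μg/mL) served as positive control and amphotericin B (16 to 0.25 μg/mL) as negative control.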

[14] = tested on: Mycobacterium tuberculosis; assay: Antibacterial activity against Mycobacterium tuberculosis MDR-2 by CLSI method; in short: as §2
Haemophilus influenzae [15] = assay: Antibacterial activity against Haemophilus influenzae ATCC 49247 by CLSI method
Enterococcus faecalis [16] = assay: Antibacterial activity against Enterococcus faecalis 10544 by CLSI method; in short: as §1
Enterococcus faecalis [17] = assay: Antibacterial activity against Enterococcus faecalis ATCC 29212 by CLSI method; in short: as §1
Klebsiella pneumoniae = assay: Antibacterial activity against Klebsiella pneumoniae ATCC 700603 by CLSI method
Escherichia coli [18] = assay: Antibacterial activity against Escherichia coli MB2884 after 20 hrs by spectrophotometric method; conditions: MB2884, 20 h
Neisseria meningitidis = assay: Antibacterial activity against Neisseria meningitidis 71327 by CLSI method; in short: as §3
Staphylococcus aureus [19] = assay: Antibacterial activity against Staphylococcus aureus ATCC 25923 by CLSI method; in short: as §1
Streptococcus pneumoniae = assay: Antibacterial activity against Streptococcus pneumoniae 64412 by CLSI method; in short: as §3

| SMILES | MIC (Enterococcus faecium) [µg/mL] | MIC (Haemophilus influenzae [1]) [µg/mL] | MIC (Staphylococcus aureus [2]) [µg/mL] | MIC (Enterococcus faecalis [3]) [µg/mL] | MIC (Bacteroides fragilis [4]) [µg/mL] | MIC (Pseudomonas aeruginosa) [µg/mL] | MIC (Staphylococcus aureus [5]) [µg/mL] | MIC [6] [µg/mL] | MIC (Micrococcus luteus) [µg/mL] | MIC (Staphylococcus aureus [7]) [µg/mL] | MIC [8] [µg/mL] | MIC (Bacteroides fragilis [9]) [µg/mL] | MIC (Acinetobacter baumannii) [µg/mL] | MIC (Streptococcus pyogenes) [µg/mL] | MIC (Escherichia coli [10]) [µg/mL] | MIC [11] [µg/mL] | MIC (Staphylococcus aureus [12]) [µg/mL] | MIC (Clostridium perfringens) [µg/mL] | MIC (Staphylococcus aureus [13]) [µg/mL] | MIC [14] [µg/mL] | further results |
| --- | --- | --- | --- | --- | --- | --- | --- | --- | --- | --- | --- | --- | --- | --- | --- | --- | --- | --- | --- | --- | --- |
| COC[C@H]1[C@@H](O)[C@@H]2O[C@@]34/C(C)=C/[C@@H](C)[C@@H]([C@H](O)CO)OC(=O)[C@H](COC)[C@H]3C=C[C@@H]2[C@H]4[C@@H]1O | > 64 | > 64 | 80 (≈ 171 µM) | > 64 | > 128 | > 80 | > 64 | > 32 | 16 (≈ 34.1 µM) | > 64 | 16 (≈ 34.1 µM) | 128 (≈ 273 µM) | > 80 | > 128 | 128 (≈ 273 µM) | > 32 | 32 (≈ 68.3 µM) | 16 (≈ 34.1 µM) | 20 to 40 (≈ 42.7 to 85.4 µM) | > 32 | MIC (Haemophilus influenzae [15]): > 64 µg/mL; MIC (Enterococcus faecalis [16]): 64 µg/mL (≈ 137 µM); MIC (Enterococcus faecalis [17]): > 64 µg/mL; MIC (Klebsiella pneumoniae): > 80 µg/mL; MIC (Escherichia coli [18]): > 80 µg/mL; MIC (Neisseria meningitidis): 64 µg/mL (≈ 137 µM); MIC (Staphylococcus aureus [19]): 64 µg/mL (≈ 137 µM); MIC (Streptococcus pneumoniae): > 128 µg/mL |
| COC[C@H]1C(=O)O[C@H]([C@H](O)CO)[C@H](C)/C=C(\C)[C@@]23O[C@H]4[C@H](O)[C@H](C)[C@@H](O)[C@@H]2[C@H]4C=C[C@H]13 | > 64 | > 64 | > 160 | > 64 | 128 (≈ 292 µM) | > 80 | > 64 | > 32 | 1 (≈ 2.28 µM) | > 64 | 8 (≈ 18.2 µM) | 32 (≈ 73 µM) | > 80 | > 128 | 64 (≈ 146 µM) | > 32 | > 128 | 32 (≈ 73 µM) | > 160 | > 32 | MIC (Haemophilus influenzae [15]): 32 µg/mL (≈ 73 µM); MIC (Enterococcus faecalis [16]): > 64 µg/mL; MIC (Enterococcus faecalis [17]): > 64 µg/mL; MIC (Klebsiella pneumoniae): > 80 µg/mL; MIC (Escherichia coli [18]): > 80 µg/mL; MIC (Neisseria meningitidis): 32 µg/mL (≈ 73 µM); MIC (Staphylococcus aureus [19]): > 64 µg/mL; MIC (Streptococcus pneumoniae): > 128 µg/mL |
